Experiments:
[1] = target: Human immunodeficiency virus type 1 reverse transcriptase (Human immunodeficiency virus 1, UniProt Q72547); assay: Inhibition of recombinant HIV-1 reverse transcriptase activity
[2] = test system: CEM-SS; assay: Cytotoxic concentration against mock infected in CEM-SS cells; assay type: functional; details: Homo sapiens
Outline: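 Mock-infected CEM-SS cells, tested alongside the HIV-1 RF cytoprotection (MTS) assay. Data come from triplicate tests.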

[3] = test system: Human immunodeficiency virus 1; assay: In vitro anti-HIV activity against HIV-1RF infected in CEM-SS cells using MTS cytoprotection assay; assay type: functional, organism-based; details: Human immunodeficiency virus 1, CEM-SS
[4] = In vitro hydrolytic stability in rat plasma, expressed as t1/2; assay type: ADME, cell-free
Outline: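 1,1-Diphenylethylene (2.1–5.1 mg) or benzophenone (2.1 mg) served as internal standard. Hydrolysis of the methyl ester was followed, and t1/2 is given in min ± SD from triplicate tests.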

[5] = test system: MT4; assay: Cytotoxic concentration against mock infected in MT-4 cells; assay type: functional; details: Homo sapiens
Outline: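 Uninfected (mock-infected) MT-4 cells, run alongside the MTT antiviral assay. Triplicate tests.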

[6] = test system: Human immunodeficiency virus 2; assay: In vitro anti-HIV activity against HIV-2ROD infected in MT-4 cells using MTT assay; assay type: functional, organism-based; details: Human immunodeficiency virus 2, MT4
Outline: (§1)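 MT-4 cells infected with HIV-1 strain IIIB or HIV-2 strain ROD. Protection from viral cytopathicity was read by MTT. Triplicate tests.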

[7] = test system: Human immunodeficiency virus 1; assay: In vitro anti-HIV activity against HIV-1 IIIB infected in MT-4 cells using MTT assay; assay type: functional, organism-based; details: Human immunodeficiency virus 1, MT4; outline: as §1
[8] = In vitro hydrolytic stability in rat plasma, expressed as t1/2; Not hydrolyzed; assay type: ADME, cell-free
Outline: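 Compounds (4.3–9.3 mg) were incubated in rat plasma in vitro. 1,1-Diphenylethylene (2.1–5.1 mg) or benzophenone (2.1 mg) served as internal standard. Hydrolysis of the methyl ester was followed, and t1/2 is given in min ± SD from triplicate tests.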

For `COC(=O)CCC/C=C(/c1ccc(OC)c(OC)c1)c1cc(C)c(OC)c(C(=O)OC)c1`, the IC50 [1] was 0.074 µM, the CC50 [2] was 1.14 µM and the EC50 [3] was 0.21 µM.
In the case of `COC(=O)c1cc(C(=CCCN2CCOC2=O)c2cc(Br)c(OC)c(C(=O)OC)c2)cc(Br)c1OC`, the EC50 [3] is reported as 0.02 µM.
`COC(=O)CCC/C=C(/c1cc(Cl)c(OC)c(C(=O)OC)c1)c1cc(Cl)ccc1OC` showed a half-life [4] of 46.2 s, an IC50 [1] greater than 100 µM and a CC50 [5] of 5.41 µM. The CC50 [2] was 9.3 µM, the EC50 [6] was greater than 5.41 µM and the EC50 [7] was greater than 5.41 µM. The EC50 [3] was greater than 100 µM.
With `COC(=O)CCC/C=C(/c1cc(C)c(OC)c(C(=O)OC)c1)c1cc(Cl)ccc1OC` the half-life [4] was 58.8 s, the IC50 [1] was greater than 100 µM and the CC50 [5] was 13.8 µM. For the same molecule, the CC50 [2] was 15.5 µM, the EC50 [6] was greater than 13.8 µM and the EC50 [7] was greater than 13.8 µM. For the same molecule, the EC50 [3] was greater than 100 µM.
In the case of `COC(=O)CCC/C=C(/c1cc(F)cc(C(F)(F)F)c1)c1cc(C)c(OC)c(C(=O)OC)c1`, the half-life [4] is reported as 261 s, the IC50 [1] is reported as 55.3 µM and the CC50 [5] is reported as 113 µM. The CC50 [2] was 12 µM, the EC50 [6] was 10.6 µM and the EC50 [7] was 2.54 µM. It also gave an EC50 [3] of 7.3 µM.
For `COC(=O)CCC/C=C(\c1cccc(C#N)c1)c1cc(Cl)ccc1OC`, the half-life [4] was 25.2 s, the IC50 [1] was 7.58 µM and the CC50 [5] was no less than 45.2 µM. For the same molecule, the CC50 [2] was 16.3 µM, the EC50 [6] was greater than 67.6 µM and the EC50 [7] was 9.11 µM. The EC50 [3] was 7 µM.
`COC(=O)CCC/C=C(\c1cc(C)c(OC)c(C(=O)OC)c1)c1cc(Cl)ccc1OC` gave a half-life [4] of 28.2 s, an IC50 [1] greater than 100 µM and a CC50 [5] of 18.8 µM. The CC50 [2] was 8.3 µM, the EC50 [6] was greater than 14.5 µM and the EC50 [7] was greater than 18.8 µM. It also gave an EC50 [3] greater than 100 µM.
In the case of `COC(=O)CCC/C=C(\c1cc(F)cc(C(F)(F)F)c1)c1cc(Cl)c(OC)c(C(=O)OC)c1`, the IC50 [1] is reported as greater than 100 µM, the CC50 [2] is reported as 16.1 µM and the EC50 [3] is reported as greater than 100 µM.
In the case of `COc1ccc(/C(=C\CCN2CCOC2=O)c2cc(F)cc(C(F)(F)F)c2)cc1OC`, the IC50 [1] is reported as 97.8 µM, the T1/2 [8] is reported as “Not hydrolyzed” and the CC50 [5] is reported as 18.5 µM. It also gave a CC50 [2] of 14.5 µM, an EC50 [6] greater than 13.4 µM and an EC50 [7] greater than 18.5 µM. It also gave an EC50 [3] greater than 100 µM.
With `COc1ccc(/C(=C\CCN2CCOC2=O)c2cc(F)ccc2C(F)(F)F)cc1OC` the IC50 [1] was greater than 100 µM, the T1/2 [8] was “Not hydrolyzed” and the CC50 [2] was 26.7 µM. The EC50 [3] was greater than 100 µM.
Molecule `COC(=O)CCC/C=C(/c1cc(C)c2on(C)c(=O)c2c1)c1cc(Cl)ccc1OC` has a half-life [4] of 28.8 s, an IC50 [1] of 8.2 µM and a CC50 [5] greater than 28.8 µM. For the same molecule, the CC50 [2] was 13 µM, the EC50 [6] was greater than 28.8 µM and the EC50 [7] was greater than 28.8 µM. The EC50 [3] was greater than 100 µM.
With `COC(=O)CCC/C=C(\c1cc(F)cc(C(F)(F)F)c1)c1cc(C)c2on(C)c(=O)c2c1` the half-life [4] was 52.2 s, the IC50 [1] was greater than 100 µM and the CC50 [5] was 39.8 µM. The CC50 [2] was 16.8 µM, the EC50 [6] was greater than 43.2 µM and the EC50 [7] was greater than 35.7 µM. It also gave an EC50 [3] greater than 100 µM.
`COC(=O)CCC/C=C(\c1cccc(C#N)c1)c1cc(C)c(OC)c(C(=O)OC)c1` gave a half-life [4] of 42.6 s, an IC50 [1] of 0.84 µM and a CC50 [5] of 153 µM. It also gave a CC50 [2] of 23.3 µM, an EC50 [6] greater than 169 µM and an EC50 [7] of 12.8 µM. The EC50 [3] was greater than 100 µM.
`COC(=O)CCC/C=C(\c1cccc(C#N)c1)c1cc(C)c2onc(OC)c2c1` gave a half-life [4] of 87.6 s, an IC50 [1] of 5.7 µM and a CC50 [5] of 4.69 µM. For the same molecule, the CC50 [2] was 0.8 µM, the EC50 [6] was greater than 5.63 µM and the EC50 [7] was greater than 2.05 µM. It also gave an EC50 [3] greater than 100 µM.
`COC(=O)c1cc(/C(=C\CCN2CCOC2=O)c2cc(F)cc(C(F)(F)F)c2)cc(C)c1OC` gave a half-life [4] of 563 s, an IC50 [1] of 15.7 µM and a CC50 [5] of 24.7 µM. For the same molecule, the CC50 [2] was 15 µM, the EC50 [6] was greater than 22.6 µM and the EC50 [7] was 9.6 µM. It also gave an EC50 [3] of 8.3 µM.
In the case of `COC(=O)CCC/C=C(\c1cccc(C#N)c1)c1cc(Cl)c(OC)c(C(=O)OC)c1`, the half-life [4] is reported as 26.4 s, the IC50 [1] is reported as 0.75 µM and the CC50 [5] is reported as 213 µM. The CC50 [2] was 20.2 µM, the EC50 [7] was 8.55 µM and the EC50 [3] was 7.1 µM.
`COC(=O)c1cc(/C(=C\CCN2CCOC2=O)c2ccc(OC)c(OC)c2)cc(C)c1OC` showed a half-life [4] of 346 s, an IC50 [1] of 1 µM and a CC50 [5] of 1.05 µM. It also gave a CC50 [2] of 0.49 µM, an EC50 [6] greater than 1.05 µM and an EC50 [7] greater than 1.05 µM. It also gave an EC50 [3] greater than 100 µM.
In the case of `COC(=O)c1cc(C(=CCCN2CCOC2=O)c2ccc(OC)c(OC)c2)cc(C)c1OC`, the half-life [4] is reported as 47.4 s, the IC50 [1] is reported as greater than 100 µM and the CC50 [5] is reported as 82.5 µM. For the same molecule, the CC50 [2] was 4.79 µM, the EC50 [6] was greater than 35.4 µM and the EC50 [7] was greater than 33.8 µM. It also gave an EC50 [3] greater than 100 µM.
With `COC(=O)CCC/C=C(\c1cc(F)cc(C(F)(F)F)c1)c1cc(C)c2onc(OC)c2c1` the IC50 [1] was 0.9 µM.
`COC(=O)CCC/C=C(\c1cc(F)cc(C(F)(F)F)c1)c1cc(C)c(OC)c(C(=O)OC)c1` gave an IC50 [1] greater than 100 µM, a CC50 [5] of 5.7 µM and a CC50 [2] greater than 5 µM. For the same molecule, the EC50 [6] was greater than 5.89 µM, the EC50 [7] was greater than 5.51 µM and the EC50 [3] was greater than 5 µM.

— ChEMBL document CHEMBL1140415, “Synthesis, anti-HIV activity, and metabolic stability of new alkenyldiarylmethane HIV-1 non-nucleoside reverse transcriptase inhibitors” (J Med Chem, 2005)
